PfM18AAP inh = PfM18AAP inhibitors, malaria aminopeptidase, primary screen, biochemical, QFRET, recombinant enzyme; H-Glu-NHMec fluorogenic cleavage; 290,000 tested, 1.2% active; M18 aspartyl aminopeptidase (Plasmodium falciparum 3D7); inhibition, % at 7.35 µM;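 active means inhibition above the campaign mean inhibition over all tested compounds plus 3 SD, cut at about 28% in these data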;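 further: 0% = plate median of test compound wells and 100% = 2 mM ZnCl2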
Rtt109 Vps75 = inhibitors of C. albicans Rtt109/Vps75 HAT, primary screen, biochemical, ThioGlo CoA-SH fluorescence, plate reader; AID 540336, 2011; inhibition, % at 34.9 µM; Histone acetyltransferase RTT109 (Candida albicans (strain SC5314 / ATCC MYA-2876)), …; 330,000 tested, 0.16% active; purified Rtt109/Vps75, 4 h;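 active means inhibition of at least 50% in every replicate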
Target sequence (Q5AAJ8 whole entry, looked up): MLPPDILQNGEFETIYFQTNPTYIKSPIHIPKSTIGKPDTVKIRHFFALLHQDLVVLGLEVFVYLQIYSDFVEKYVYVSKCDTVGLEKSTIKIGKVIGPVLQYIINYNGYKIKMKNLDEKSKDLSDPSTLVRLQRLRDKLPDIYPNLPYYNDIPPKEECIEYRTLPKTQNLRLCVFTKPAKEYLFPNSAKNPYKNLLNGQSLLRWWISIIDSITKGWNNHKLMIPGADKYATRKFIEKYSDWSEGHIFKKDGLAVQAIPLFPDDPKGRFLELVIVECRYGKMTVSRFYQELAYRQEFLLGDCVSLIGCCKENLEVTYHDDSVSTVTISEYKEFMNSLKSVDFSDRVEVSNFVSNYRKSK
FAS TE block = FAS thioesterase domain inhibitors, primary screen, biochemical, fluorescence intensity, uHTS; recombinant FAS-TE, OMFH fluorogenic substrate, fluorescence endpoint; inhibition, % at 15 µM; Fatty acid synthase (Homo sapiens), P49327; 360,000 tested, 0.67% active;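 active means compounds whose normalised, plate-corrected inhibition of enzyme fluorescence in the single-dose primary screen is 50% or more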;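 further: 0% = DMSO with enzyme and 100% = substrate without enzyme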
HDAC3 inh = HDAC3 deacetylase inhibitors, primary screen, biochemical, fluorescence, cell-free homogeneous; inhibition, % at 8.3 µM; recombinant HDAC3, fluorogenic peptide/trypsin coupled; AID 2718, 2010; Histone deacetylase 3 (Homo sapiens), O15379; 320,000 tested, 0.15% active; in the data active means inhibition above about 26%, passing the limit was not always enough
ALR inh = inhibitors of human ALR sulfhydryl oxidase, primary screen, biochemical, H2O2 detection, HRP-luminol luminescence, single point | inhibition, % (no concentration beside the values) | 290,000 tested, 3.8% active | FAD-linked sulfhydryl oxidase ALR (Homo sapiens), P55789 | purified ALR, DTT oxidation | AID 485317, 2010;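 active means mean replicate inhibition above about 79%, with every replicate also reaching it, limit read from the data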
UCH37 inh = inhibitors of human UCH37 deubiquitinase, primary screen, biochemical, Ub-AMC cleavage, fluorescence | Ubiquitin carboxyl-terminal hydrolase isozyme L5 (Homo sapiens), Q9Y5K5 | purified proteasome/UCH37 | inhibition, % (concentration not given with the values) | 330,000 tested, 0.33% active;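 active means mean inhibition over replicate wells above about 20%, limit read from the data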;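 further: 0% = compound-free wells with enzyme and 100% = wells lacking proteasome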
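Signal – fluorescence, ex 355 nm, em 460 nm · System – Proteasome-bound UCH37 · Input – 0.15 nM proteasome as dispensed · Timing – 30 min preincubation with enzyme, 25 min cleavage at room temperature · Read-out basis – percent inhibition of cleavage signal versus uninhibited and no-proteasome wells · Medium – Tris-HCl pH 7.4 with ATP-MgCl2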
FAS-TE inh conf = FAS thioesterase domain inhibitors, confirmation, biochemical, fluorescence intensity, single concentration. recombinant FAS-TE, OMFH fluorogenic substrate. AID 624325, 2012. 2,300 tested, 45% active. shares compounds with FAS TE block. inhibition, % at 15 µM;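 active means compounds inhibiting the enzyme by at least 50% at 15 µM in any one of the replicates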;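 further: 0% = enzyme with DMSO only and 100% = wells lacking enzyme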
Numbers without * were called inactive; · = no result shown. The list is not random: actives were taken first. Their share in the collection is about 4.6%.

SMILES	PfM18AAP inh	Rtt109 Vps75	FAS TE block	HDAC3 inh	ALR inh	UCH37 inh	FAS-TE inh conf
COc1ccc(OC)c(COC(=O)c2cc([N+](=O)[O-])ccc2N2CCOCC2)c1	·	-6	54*	3	·	4	51*
CC1SC(=NN=Cc2ccco2)N(Cc2ccc(F)cc2)C1=O (centres undefined)	·	·	·	·	·	5	·
C=C(C)CSc1ncc(-c2cccc(C(F)(F)F)c2)cn1	4	-2	58*	18	-20	4	36*
CC(=NNC(=O)c1cc(C2CC2)nc2ccccc12)c1ccc(C)s1	·	·	·	·	·	-41	·
O=C(NNS(=O)(=O)c1ccc([N+](=O)[O-])cc1)c1ccc2ccccc2c1O	15	8	63*	9	98*	1	77*

Assay outcomes (PubChem)
